Assay results from ChEMBL document CHEMBL1122945, “Synthesis and antitumor activity of a series of ftorafur analogues: the effect of varying electronegativity at the 1'-position” (J Med Chem, 1985).

Experiments:
P388 [1] = test: Evaluated for the antitumor activity in the P388 lymphocytic leukemia in female CDF1 mice injected intraperitoneally with 10 E-6 tumor cells dosed for 9 days at 20 mg/kg; no significant activity; type: functional, Mus musculus; conditions: route intraperitoneal
Procedure, shortened: (§1)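 P388 leukaemia screen run to NIH protocol in female CDF1 mice (~25 g). 1 × 10^6 cells were given ip on day 0, and compounds were dosed on days 1–9. Six mice per group, with 5-FU and fluorodeoxyuridine as positive internal standards. T/C values were calculated, and T/C above 125% counted as significant activity.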

P388 [2] = test: Average days survival of female CDF1 mice bearing lymphocytic leukemia, when 10 E-6 tumor cells were injected intraperitoneally, dosed for 9 days at 20 mg/kg.; type: functional, Mus musculus; conditions: route intraperitoneal
Procedure, shortened: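 P388 lymphocytic leukemia screen per NIH protocol in female CDF1 mice (~25 g), six per group. 1 × 10^6 cells injected ip on day 0. Compound given at 20 mg/kg on days 1–9. Survival of treated mice recorded and T/C calculated, with T/C above 125% taken as significant. 5-FU and fluorodeoxyuridine served as positive internal standards.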

[3] = Evaluated in vitro for the Cytotoxic activity in the L1210 cell culture screen at 100 uM Maximum cell kill in a 72-h period; type: cell-based; conditions: mouse, L1210 cells; read-out: Inhibition
Procedure, shortened: (§2)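 Compounds were suspended or dissolved in sterile 5 mM phosphate-buffered saline, sonicated 3 min, then serially diluted. L1210 cells were kept in suspension culture in RPMI-1640 with 10% fetal calf serum, penicillin and streptomycin at 37 °C, 98% humidity, 5% CO2. Exponentially growing cells (4 × 10^5 cells/mL) were exposed to compound. Read-out was percent inhibition versus control at maximum cell kill within 72 h, N = 9.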

[4] = Evaluated in vitro for the Cytotoxic activity in the L1210 cell culture screen at 10 uM Maximum cell kill in a 72-h period; type: cell-based; conditions: mouse, L1210 cells; read-out: Inhibition; procedure, shortened: as §2
[5] = Evaluated in vitro for the Cytotoxic activity in the L1210 cell culture screen at 1 uM Maximum cell kill in a 72-h period; type: cell-based; conditions: mouse, L1210 cells; read-out: Inhibition; procedure, shortened: as §2
P388 [6] = test: Evaluated for the antitumor activity in the P388 lymphocytic leukemia in female CDF1 mice injected intraperitoneally with 10 E-6 tumor cells dosed for 9 days at 20 mg/kg; type: functional, Mus musculus; conditions: route intraperitoneal; procedure, shortened: as §1
P388 [7] = test: Evaluated for the antitumor activity in the P388 lymphocytic leukemia in female CDF1 mice injected intraperitoneally with 10 E-6 tumor cells dosed for 9 days at 20 mg/kg;; type: functional, Mus musculus; conditions: route intraperitoneal; procedure, shortened: as §1
[8] = Evaluated in vitro for the Cytotoxic activity in the L1210 cell culture screen at 100 uM Maximum cell kill in a 72-h period r; type: cell-based; conditions: mouse, L1210 cells; read-out: Inhibition; procedure, shortened: as §2

SMILES | T/C (P388 [1]) [%] | Average survived (P388 [2]) [days] | cytotoxicity at 72 h, 100 µM [3] [%] | cytotoxicity at 72 h, 10 µM [4] [%] | cytotoxicity at 72 h, 1 µM [5] [%] | T/C (P388 [6]) [%] | T/C (P388 [7]) [%] | cytotoxicity at 72 h, 100 µM [8] [%]
O=c1[nH]c(=O)n(C2CCCS2(=O)=O)cc1F (configuration not stated) | 119 | 12.17 | 92 | 85 | 59.2 | – | – | –
O=c1[nH]c(=O)n(C2CCCS2)cc1F (configuration not stated) | – | 10.17 | 68.5 | 52.5 | 16.9 | 100 | – | –
O=c1[nH]c(=O)n(C2CCC[S+]2[O-])cc1F (configuration not stated) | – | 14.5 | 84.5 | 82.9 | 64.9 | 143 | – | –
O=C1CCCC1n1cc(F)c(=O)[nH]c1=O (configuration not stated) | – | 10.5 | 65.5 | 49.1 | 40 | – | 103 | –
O=c1[nH]c(=O)n([C@H]2C[C@H](O)[C@@H](CO)O2)cc1F [FLOXURIDINE] | – | 15.17 | – | – | – | 149 | – | –
O=c1[nH]cc(F)c(=O)[nH]1 [FLUOROURACIL] | – | 17.6 | 90.3 | 81.2 | 79.8 | 173 | – | –
O=c1[nH]c(=O)n(C2CCCO2)cc1F (configuration not stated) [TEGAFUR] | – | 10 | – | 67.5 | 17.2 | 98 | – | 81.8
